From ChEMBL document CHEMBL1765024, “Fluorescent cyclin-dependent kinase inhibitors block the proliferation of human breast cancer cells” (Bioorg Med Chem, 2011)
Calls of active or inactive are those of the source. No cut-off for these calls is given here.

How the values were obtained:
[1] = Antiproliferative activity against human CL 10.3 cells expressing p-glycoprotein after 72 hrs by WST-1 assay; format: functional, cell-based
Summary of the method: (§1)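 MCF-7 and its P-glycoprotein-overexpressing MDR subline CL 10.3 were grown in DMEM with 10% heat-inactivated FBS. Compounds in DMSO were serially diluted in medium and given to cells for 72 h. Read-out was WST-1 reduction (450 nm, 630 nm reference). IC50 interpolated from log concentration versus fraction surviving; mean (SEM) of triplicates. Ratio is CL 10.3 IC50 over MCF-7 IC50.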

[2] = target: Cyclin-dependent kinase 1/cyclin B1 (Homo sapiens) (UniProt P06493+P14635); details: at 0.1 µM
MCF7 [3] = assay: Induction of apoptosis in human MCF7 cells assessed as aberrant gross morphological changes at 10 uM after 48 hrs using propidium iodide staining by confocal microscopic analysis; format: functional, cell-based
MDA-MB-231 [4] = assay: Induction of apoptosis in human MDA-MB-231 cells assessed as aberrant gross morphological changes at 10 uM after 48 hrs using propidium iodide staining by confocal microscopic analysis; format: functional, cell-based
MDA-MB-231 [5] = assay: Cell cycle arrest in human MDA-MB-231 cells assessed as accumulation at G2/M phase treated at 5 uM for 24 hrs measured after drug washout following 48 hrs growth recovery using propidium iodide staining by flow cytometry; format: functional, cell-based
Summary of the method: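 Exponentially growing cells exposed 24 h, then held a further 48 h in compound-free medium. Cells trypsinized, pelleted, PBS-washed, permeabilized in 70% ethanol, stained 30 min in the dark at room temperature with PI plus RNase, and analysed by flow cytometry. Phase percentages given after subtracting untreated control. Mean of triplicate experiments.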

MDA-MB-231 [6] = assay: Drug uptake in human MDA-MB-231 cell cytoplasm at 10 uM after 3 to 24 hrs using propidium iodide staining by two-photon confocal microscopy; format: ADME, cell-based; details: mda-mb-231, 10 µM
MCF7 [7] = assay: Induction of apoptosis in human MCF7 cells assessed as necrotic cells at 10 uM after 24 hrs using annexinV-propidium iodide staining by flow cytometry (reference value: 12.09%); format: functional
MCF7 [8] = assay: Cell cycle arrest in human MCF7 cells assessed as accumulation at G2/M phase at 5 to 10 uM after 24 hrs using propidium iodide staining by flow cytometry; format: functional, cell-based
Summary of the method: (§2)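 Asynchronous cells were treated with 5 or 10 µM compound or DMSO for 24 h (also 16 and 40 h). They were trypsinized, washed in PBS and fixed/permeabilized in 70% ethanol. Staining was with RNase and propidium iodide for 30 min in the dark at room temperature, followed by flow cytometry. Phase percentages are given minus DMSO control; mean of triplicates.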

MCF7 [9] = assay: Induction of apoptosis in human MCF7 cells assessed as decrease in cell number at 10 uM after 48 hrs using propidium iodide staining by confocal microscopic analysis; format: functional, cell-based
[10] = target: Cyclin-dependent kinase 7/ cyclin H (Homo sapiens) (UniProt P51946+P50613); assay: Inhibition of human CDK7/cyclinH/MAT1 at 0.1 uM after 40 mins relative to control; format: protein-complex assay
Summary of the method: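 Radiometric screen at 100 nM compound against purified human CDK/cyclin (5–10 mU). Incubation 40 min at room temperature, stopped with phosphoric acid. Read by filtermat scintillation. Activity expressed as % of control, N = 2.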

MCF7 [11] = assay: Induction of apoptosis in human MCF7 cells assessed as late apoptotic cells at 10 uM after 24 hrs using annexinV-propidium iodide staining by flow cytometry (reference value: 13.35%); format: functional
MDA-MB-231 [12] = assay: Induction of apoptosis in human MDA-MB-231 cells assessed as reduction of cdc2 phosphorylation at Y15 regulatory site at 10 uM by Western blot analysis; format: functional, cell-based; details: TDE = time-dependent effect
Summary of the method: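 MDA-MB-231 cells were treated with 10 µM compound for 1, 3, 6, 12 and 24 h and lysed. Equal protein was resolved by 10% SDS–PAGE and immunoblotted for phospho-cdc2 (T161, Y15), cdc2 and cyclin B, with actin as loading standard and ECL detection.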

MDA-MB-231 [13] = assay: Cell cycle arrest in human MDA-MB-231 cells assessed as accumulation at G2/M phase at 5 to 10 uM after 24 hrs using propidium iodide staining by flow cytometry; format: functional, cell-based; summary of the method: as §2
MCF7 [14] = assay: Cell cycle arrest in human MCF7 cells assessed as accumulation at sub G1 phase at 5 to 10 uM after 24 hrs using propidium iodide staining by flow cytometry; format: functional, cell-based; summary of the method: as §2
MCF7 [15] = assay: Antiproliferative activity against human MCF7 cells expressing estrogen receptor after 72 hrs by WST-1 assay; format: functional, cell-based; details: MCF7, 72 h; summary of the method: as §1

Cyclin-dependent kinase 1/cyclin B1 (Homo sapiens), sequence (P06493 whole entry, looked up): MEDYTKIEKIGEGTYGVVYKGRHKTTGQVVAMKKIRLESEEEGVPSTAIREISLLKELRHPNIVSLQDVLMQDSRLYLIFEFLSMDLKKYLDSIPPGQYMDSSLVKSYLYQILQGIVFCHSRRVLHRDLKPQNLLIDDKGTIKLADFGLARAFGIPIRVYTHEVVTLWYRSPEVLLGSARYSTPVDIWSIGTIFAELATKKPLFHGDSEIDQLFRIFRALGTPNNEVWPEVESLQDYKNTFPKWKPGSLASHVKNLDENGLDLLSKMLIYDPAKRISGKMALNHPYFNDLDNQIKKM
Cyclin-dependent kinase 1/cyclin B1 (Homo sapiens), sequence (P14635 whole entry, looked up): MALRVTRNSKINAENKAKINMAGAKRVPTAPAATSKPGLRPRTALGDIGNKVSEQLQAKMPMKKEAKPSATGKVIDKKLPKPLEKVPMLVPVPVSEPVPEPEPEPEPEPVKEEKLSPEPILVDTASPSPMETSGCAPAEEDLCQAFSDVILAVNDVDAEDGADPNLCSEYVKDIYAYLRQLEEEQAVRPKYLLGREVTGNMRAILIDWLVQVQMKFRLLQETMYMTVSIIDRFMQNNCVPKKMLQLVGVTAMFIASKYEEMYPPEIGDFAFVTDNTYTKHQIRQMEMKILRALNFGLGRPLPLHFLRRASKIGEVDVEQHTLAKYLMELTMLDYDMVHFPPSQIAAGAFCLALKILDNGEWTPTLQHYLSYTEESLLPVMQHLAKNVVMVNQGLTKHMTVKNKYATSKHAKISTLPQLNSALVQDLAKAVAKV

Compound: CC(C)[C@H](CO)Nc1nc(Nc2ccc(C(=O)NCCNS(=O)(=O)c3cccc4c(N(C)C)cccc34)c(Cl)c2)c2ncn(C(C)C)c2n1
- IC50 [1]: 44.1 µM
- inhibition [2]: 35%
- Activity (MCF7 [3]): Active
- Activity (MDA-MB-231 [4]): Active
- Activity (MDA-MB-231 [5]): Active
- Activity (MDA-MB-231 [6]): Active
- Activity (MCF7 [7]): 17.15%
- Activity (MCF7 [8]): Active
- Activity (MCF7 [9]): Active
- inhibition [10]: 69%
- Activity (MCF7 [11]): 23.47%
- inhibition (MDA-MB-231 [12]): tde
- Activity (MDA-MB-231 [13]): Active
- Activity (MCF7 [14]): Active
- IC50 (MCF7 [15]): 4.5 µM
